Data published in ChEMBL document CHEMBL3297648, “Diterpenoids from the Chinese liverwort Heteroscyphus tener and their antiproliferative effects” (J Nat Prod, 2014).
Calls of active or inactive are those of the source. No cut-off for these calls is given here.

Tests used:
[1] = target: Serine/threonine-protein kinase ATR (Homo sapiens) (UniProt Q13535); assay: Activation of ATR in human DU145 cells assessed as ChK1 phosphorylation at Ser296 at 20 uM after 12 hrs by western blot analysis; format: cell-based; settings: DU-145
Sequence of Serine/threonine-protein kinase ATR (Homo sapiens) (Q13535 whole entry, looked up): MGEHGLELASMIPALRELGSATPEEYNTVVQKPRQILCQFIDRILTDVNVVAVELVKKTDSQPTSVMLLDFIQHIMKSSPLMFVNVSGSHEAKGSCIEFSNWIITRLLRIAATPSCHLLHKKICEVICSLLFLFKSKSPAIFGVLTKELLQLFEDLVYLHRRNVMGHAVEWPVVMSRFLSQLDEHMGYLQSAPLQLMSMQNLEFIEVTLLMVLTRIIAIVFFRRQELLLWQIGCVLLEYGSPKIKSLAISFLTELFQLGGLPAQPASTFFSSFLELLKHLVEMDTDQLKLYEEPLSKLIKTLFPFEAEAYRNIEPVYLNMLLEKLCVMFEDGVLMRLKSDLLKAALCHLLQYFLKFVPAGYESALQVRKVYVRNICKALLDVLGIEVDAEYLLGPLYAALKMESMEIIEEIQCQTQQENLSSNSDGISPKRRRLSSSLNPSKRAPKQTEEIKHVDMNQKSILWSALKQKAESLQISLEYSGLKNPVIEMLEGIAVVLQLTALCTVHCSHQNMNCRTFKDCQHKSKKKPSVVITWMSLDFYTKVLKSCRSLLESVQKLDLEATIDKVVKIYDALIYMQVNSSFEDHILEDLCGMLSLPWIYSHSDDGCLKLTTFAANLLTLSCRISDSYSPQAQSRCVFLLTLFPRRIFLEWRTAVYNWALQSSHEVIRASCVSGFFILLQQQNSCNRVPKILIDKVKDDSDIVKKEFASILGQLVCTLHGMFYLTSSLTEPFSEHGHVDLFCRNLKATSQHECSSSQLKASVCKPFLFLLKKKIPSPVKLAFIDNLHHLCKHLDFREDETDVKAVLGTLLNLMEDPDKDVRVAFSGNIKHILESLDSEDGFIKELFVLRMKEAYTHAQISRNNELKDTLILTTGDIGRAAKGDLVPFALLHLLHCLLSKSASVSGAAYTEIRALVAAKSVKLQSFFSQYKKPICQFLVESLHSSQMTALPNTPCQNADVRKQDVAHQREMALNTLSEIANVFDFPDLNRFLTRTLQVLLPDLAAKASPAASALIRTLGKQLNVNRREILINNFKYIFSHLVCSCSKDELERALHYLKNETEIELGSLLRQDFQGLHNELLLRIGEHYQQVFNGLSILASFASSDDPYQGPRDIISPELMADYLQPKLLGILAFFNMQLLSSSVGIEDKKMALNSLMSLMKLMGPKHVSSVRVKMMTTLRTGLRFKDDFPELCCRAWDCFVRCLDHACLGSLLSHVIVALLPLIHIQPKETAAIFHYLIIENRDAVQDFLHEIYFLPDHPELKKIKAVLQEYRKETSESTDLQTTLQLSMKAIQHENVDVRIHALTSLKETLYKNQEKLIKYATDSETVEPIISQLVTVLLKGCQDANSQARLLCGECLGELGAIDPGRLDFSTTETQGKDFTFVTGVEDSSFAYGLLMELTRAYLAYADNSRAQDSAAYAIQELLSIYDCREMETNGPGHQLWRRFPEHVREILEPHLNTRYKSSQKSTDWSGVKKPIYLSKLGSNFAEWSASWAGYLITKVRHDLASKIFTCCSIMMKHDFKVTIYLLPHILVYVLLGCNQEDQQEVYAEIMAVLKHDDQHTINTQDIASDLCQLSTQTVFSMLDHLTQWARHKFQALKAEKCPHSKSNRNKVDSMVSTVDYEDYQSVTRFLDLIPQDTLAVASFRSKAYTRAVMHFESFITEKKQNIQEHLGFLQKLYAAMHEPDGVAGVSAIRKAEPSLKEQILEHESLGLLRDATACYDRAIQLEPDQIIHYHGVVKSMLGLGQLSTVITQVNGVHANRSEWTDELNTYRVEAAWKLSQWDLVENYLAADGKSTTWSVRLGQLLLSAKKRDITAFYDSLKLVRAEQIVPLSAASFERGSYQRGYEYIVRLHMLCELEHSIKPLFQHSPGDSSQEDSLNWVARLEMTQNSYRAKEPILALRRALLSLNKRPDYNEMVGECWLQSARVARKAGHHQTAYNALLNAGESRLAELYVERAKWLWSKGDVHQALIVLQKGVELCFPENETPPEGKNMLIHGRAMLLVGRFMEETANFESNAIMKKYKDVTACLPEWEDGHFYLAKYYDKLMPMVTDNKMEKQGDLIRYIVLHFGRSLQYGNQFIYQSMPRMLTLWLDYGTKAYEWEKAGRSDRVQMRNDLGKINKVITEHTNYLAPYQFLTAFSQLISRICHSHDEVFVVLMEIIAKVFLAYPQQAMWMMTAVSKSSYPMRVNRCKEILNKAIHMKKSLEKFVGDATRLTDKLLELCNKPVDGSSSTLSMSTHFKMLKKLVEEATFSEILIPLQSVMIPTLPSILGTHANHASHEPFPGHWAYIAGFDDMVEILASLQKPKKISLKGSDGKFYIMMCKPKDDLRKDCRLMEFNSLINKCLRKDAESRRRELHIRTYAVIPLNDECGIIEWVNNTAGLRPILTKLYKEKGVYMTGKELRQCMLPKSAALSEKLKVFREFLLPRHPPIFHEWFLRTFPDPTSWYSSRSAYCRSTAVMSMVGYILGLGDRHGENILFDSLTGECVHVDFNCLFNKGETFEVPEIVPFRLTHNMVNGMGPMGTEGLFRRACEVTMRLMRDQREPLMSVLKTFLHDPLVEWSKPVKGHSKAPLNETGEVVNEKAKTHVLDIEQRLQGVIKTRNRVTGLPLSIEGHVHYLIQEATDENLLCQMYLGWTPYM
Method in brief: (§1)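 Cells treated at 20 μM for various times, lysed in RIPA buffer with protease/phosphatase inhibitors, protein quantified by BCA. Equal protein run on 12% SDS-PAGE, transferred to nitrocellulose, blocked 1 h in 5% milk/TBST, primary antibodies overnight at 4 °C, secondary 1:2000 for 45 min, ECL detection on film. GAPDH used as loading control.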

[2] = Decrease in ChK1 protein expression in human PC3 cells at 20 uM after 2 to 48 hrs by western blot analysis; format: functional, cell-based; settings: PC-3; method in brief: as §1
[3] = Decrease in ChK1 protein expression in human DU145 cells at 20 uM after 2 to 48 hrs by western blot analysis; format: functional, cell-based; settings: DU-145; method in brief: as §1
[4] = target: Breast cancer type 1 susceptibility protein (Homo sapiens) (UniProt P38398); assay: Inactivation of BRCA1 in human PC3 cells assessed as decline in BRCA1 phosphorylation at Ser1524 at 20 uM after 8 hrs by western blot analysis; format: cell-based; settings: PC-3; method in brief: as §1
Sequence of Breast cancer type 1 susceptibility protein (Homo sapiens) (P38398 whole entry, looked up): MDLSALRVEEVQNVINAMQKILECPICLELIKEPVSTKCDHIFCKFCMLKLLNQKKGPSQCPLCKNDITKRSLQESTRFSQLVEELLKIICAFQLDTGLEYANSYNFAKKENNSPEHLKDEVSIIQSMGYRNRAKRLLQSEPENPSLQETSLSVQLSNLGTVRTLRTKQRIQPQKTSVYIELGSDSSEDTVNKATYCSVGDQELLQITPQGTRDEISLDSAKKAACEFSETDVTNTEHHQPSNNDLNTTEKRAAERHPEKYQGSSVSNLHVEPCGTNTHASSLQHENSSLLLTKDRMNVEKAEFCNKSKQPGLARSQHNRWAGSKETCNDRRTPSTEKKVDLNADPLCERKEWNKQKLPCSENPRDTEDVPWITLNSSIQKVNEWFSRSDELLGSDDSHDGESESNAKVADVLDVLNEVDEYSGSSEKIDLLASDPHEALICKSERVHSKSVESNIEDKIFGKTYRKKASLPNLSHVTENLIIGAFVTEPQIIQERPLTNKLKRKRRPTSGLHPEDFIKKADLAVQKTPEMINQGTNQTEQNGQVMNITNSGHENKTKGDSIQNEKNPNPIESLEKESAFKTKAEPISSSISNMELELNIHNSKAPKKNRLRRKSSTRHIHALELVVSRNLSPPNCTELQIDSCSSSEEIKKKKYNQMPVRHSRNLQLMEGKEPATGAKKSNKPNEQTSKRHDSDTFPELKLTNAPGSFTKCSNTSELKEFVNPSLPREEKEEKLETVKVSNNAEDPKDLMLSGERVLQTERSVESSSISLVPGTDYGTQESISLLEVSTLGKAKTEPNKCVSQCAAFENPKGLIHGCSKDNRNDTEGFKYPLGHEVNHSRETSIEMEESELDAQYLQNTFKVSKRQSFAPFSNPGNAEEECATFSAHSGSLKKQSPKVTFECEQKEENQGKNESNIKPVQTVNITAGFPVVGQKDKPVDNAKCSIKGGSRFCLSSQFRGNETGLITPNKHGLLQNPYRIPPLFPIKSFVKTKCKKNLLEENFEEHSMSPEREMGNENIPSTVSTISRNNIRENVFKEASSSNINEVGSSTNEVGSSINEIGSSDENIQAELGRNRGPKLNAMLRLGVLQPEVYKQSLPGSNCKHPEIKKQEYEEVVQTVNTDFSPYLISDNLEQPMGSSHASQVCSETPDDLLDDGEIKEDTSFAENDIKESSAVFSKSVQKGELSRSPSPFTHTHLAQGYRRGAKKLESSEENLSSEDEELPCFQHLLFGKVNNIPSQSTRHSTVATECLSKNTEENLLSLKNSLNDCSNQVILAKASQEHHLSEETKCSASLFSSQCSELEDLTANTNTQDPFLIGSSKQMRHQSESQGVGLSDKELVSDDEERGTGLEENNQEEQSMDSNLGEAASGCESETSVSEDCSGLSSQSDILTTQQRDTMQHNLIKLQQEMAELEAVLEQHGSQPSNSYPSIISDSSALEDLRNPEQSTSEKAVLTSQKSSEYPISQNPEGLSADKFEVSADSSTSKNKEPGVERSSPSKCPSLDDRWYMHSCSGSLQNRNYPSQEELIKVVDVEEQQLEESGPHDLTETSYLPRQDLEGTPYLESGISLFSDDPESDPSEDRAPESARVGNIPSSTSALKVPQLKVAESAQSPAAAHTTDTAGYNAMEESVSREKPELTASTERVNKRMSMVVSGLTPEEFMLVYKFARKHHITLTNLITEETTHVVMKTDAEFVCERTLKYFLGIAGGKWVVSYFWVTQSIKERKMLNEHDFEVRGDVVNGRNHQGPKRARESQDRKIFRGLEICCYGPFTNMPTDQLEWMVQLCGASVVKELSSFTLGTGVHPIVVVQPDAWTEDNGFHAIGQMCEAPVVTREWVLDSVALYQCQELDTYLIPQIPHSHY

[5] = Decrease in BRCA1 protein expression in human DU145 cells at 20 uM after 2 to 48 hrs by western blot analysis; format: functional, cell-based; settings: DU-145; method in brief: as §1
[6] = Antiproliferative activity against human PC3 cells assessed as inhibition of cell viability after 24 hrs by MTT assay; format: functional, cell-based; settings: PC-3, 24 h
Method in brief: (§2)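 Cells grown to 50–70% confluence (RWPE1 in K-SFM with pituitary extract and EGF; the other lines in RPMI 1640 with 10% FBS), 5% CO2, 37 °C. Treated for 24 h with DMSO vehicle, compounds, or cisplatin as positive control. MTT (5 mg/mL) added for 4 h, formazan dissolved in DMSO, absorbance read at 570 nm. Viability taken relative to untreated cells after blank subtraction, IC50 fitted from % viability, at least three experiments.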

DU-145 [7] = assay: Antiproliferative activity against human DU145 cells assessed as inhibition of cell viability after 24 hrs by MTT assay; format: functional, cell-based; settings: DU-145, 24 h; method in brief: as §2
DU-145 [8] = assay: Cell cycle arrest in human DU145 cells assessed as accumulation at G0/G1 phase at 10 uM after 24 hrs by propidium iodide staining based flow cytometry (reference value: 63.34%); format: functional
DU-145 [9] = assay: Cell cycle arrest in human DU145 cells assessed as accumulation at S phase at 10 uM after 24 hrs by propidium iodide staining based flow cytometry (reference value: 25.94%); format: functional
DU-145 [10] = assay: Cell cycle arrest in human DU145 cells assessed as accumulation at subG1 phase at 20 uM after 24 hrs by propidium iodide staining based flow cytometry (reference value: 0.28%); format: functional
DU-145 [11] = assay: Cell cycle arrest in human DU145 cells assessed as accumulation at G2/M phase at 20 uM after 24 hrs by propidium iodide staining based flow cytometry (reference value: 10.44%); format: functional
[12] = Decrease in cyclin E protein expression in human PC3 cells by western blot analysis; format: functional, cell-based; settings: PC-3, TDE = time-dependent effect
Method in brief: (§3)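 Western blot of cyclin D1, cyclin E, Cdk4 and p21 in PC3 and DU145 lysates. Lysis in RIPA buffer plus protease inhibitors, BCA quantification, 12% SDS-PAGE, nitrocellulose transfer, milk block, primaries overnight at 4 °C, secondary 1:2000 for 45 min, ECL read-out. GAPDH served as loading control.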

[13] = Decrease in cyclin D1 protein expression in human DU145 cells by western blot analysis; format: functional, cell-based; settings: DU-145, TDE = time-dependent effect; method in brief: as §3
[14] = Decrease in Cdk4 protein expression in human PC3 cells after 2 to 48 hrs by western blot analysis; format: functional, cell-based; settings: PC-3; method in brief: as §3
DU-145 [15] = assay: Increase in p21CIP1 protein expression in human DU145 cells after 2 to 48 hrs by western blot analysis; format: functional, cell-based; method in brief: as §3
PC-3 [16] = assay: Induction of apoptosis in human PC3 cells assessed as early apoptotic cells at 20 uM after 4 hrs by Annexin V-FITC/propidium iodide staining based flow cytometry (reference value: 0.79%); format: functional
Method in brief: (§4)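 Cells seeded in 6-well plates for 24 h, then given 20 μM for the stated times. Cells were trypsinized, PBS-washed, stained with annexin V-FITC/PI, and analysed immediately by flow cytometry. Means ± SD of three independent experiments; Student's t test against untreated control.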

PC-3 [17] = assay: Induction of apoptosis in human PC3 cells assessed as late apoptotic cells at 20 uM after 4 hrs by Annexin V-FITC/propidium iodide staining based flow cytometry (reference value: 7.92%); format: functional; method in brief: as §4
PC-3 [18] = assay: Induction of apoptosis in human PC3 cells assessed as late apoptotic cells at 20 uM after 12 hrs by Annexin V-FITC/propidium iodide staining based flow cytometry (reference value: 7.92%); format: functional; method in brief: as §4
PC-3 [19] = assay: Induction of apoptosis in human PC3 cells assessed as necrotic cells at 20 uM after 24 hrs by Annexin V-FITC/propidium iodide staining based flow cytometry (reference value: 0.98%); format: functional; method in brief: as §4
DU-145 [20] = assay: Induction of apoptosis in human DU145 cells assessed as necrotic cells at 20 uM after 4 hrs by Annexin V-FITC/propidium iodide staining based flow cytometry (reference value: 0.21%); format: functional; method in brief: as §4
DU-145 [21] = assay: Induction of apoptosis in human DU145 cells assessed as late apoptotic cells at 20 uM after 8 hrs by Annexin V-FITC/propidium iodide staining based flow cytometry (reference value: 1.53%); format: functional; method in brief: as §4
DU-145 [22] = assay: Induction of apoptosis in human DU145 cells assessed as necrotic cells at 20 uM after 12 hrs by Annexin V-FITC/propidium iodide staining based flow cytometry (reference value: 0.21%); format: functional; method in brief: as §4
PC-3 [23] = assay: Induction of apoptosis in human PC3 cells assessed as increase in caspase-3 activity using Ac-DEVD-AMC as substrate at 20 uM by fluorometric method; format: functional, cell-based; settings: TDE = time-dependent effect
Method in brief: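 Cells treated with 20 μM for the stated times. Pellets lysed on ice 15 min, spun at 14 000g for 15 min at 4 °C. Supernatant assayed in buffer containing CHAPS, 10% glycerol, 2 mM EDTA, 5 mM DTT for 2 h at 37 °C. Fluorescence read at ex 380/em 440 nm.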

PC-3 [24] = assay: Induction of ROS generation in human PC3 cells at 20 uM after 30 mins to 4 hrs by DCFH-DA staining based flow cytometry; format: functional, cell-based
Method in brief: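 Cells in RPMI 1640 with 10% FBS, 5% CO2, 37 °C, treated at 50−70% confluence (DMSO vehicle). After exposure, cells were loaded with 10 μM DCFH-DA for 30 min at 37 °C, washed, resuspended in PBS, and read at once by flow cytometry. For NAC runs, cells got 5 mM NAC 1 h before compound. ROS reported as ratio relative to untreated control.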

DU-145 [25] = assay: Antiproliferative activity against human DU145 cells assessed as inhibition of cell viability at 20 uM pretreated for 1 hr with 5 mM antioxidant NAC measured after 24 hrs by MTT assay; format: functional, cell-based
PC-3 [26] = assay: Induction of DNA damage in human PC3 cells assessed as gamma-H2AX phosphorylation at ser139 at 20 uM by western blot analysis; format: functional, cell-based; settings: TDE = time-dependent effect; method in brief: as §1
PC-3 [27] = assay: Increase in H2AX protein expression in human PC3 cells at 20 uM after 2 to 48 hrs by western blot analysis; format: functional, cell-based; method in brief: as §1

- Activity [1]: Active
- inhibition [4]: Active
- IC50 (DU-145 [7]): 28.5 µM
Structure (SMILES): C=C[C@@](C)(O)CC[C@@H]1C(C)=CC[C@@H]2C(C)(C)CCC[C@@]12C
- inhibition [2]: Active
- inhibition [3]: Active
- inhibition [5]: inactive
- IC50 [6]: 26.6 µM
- Activity (DU-145 [8]): 67.97%
- Activity (DU-145 [9]): 21.68%
- Activity (DU-145 [10]): 2.82%
- Activity (DU-145 [11]): 12.9%
- inhibition [12]: tde
- inhibition [13]: tde
- inhibition [14]: Active
- Activity (DU-145 [15]): Active
- Activity (PC-3 [16]): 2.48%
- Activity (PC-3 [17]): 12.94%
- Activity (PC-3 [18]): 12.66%
- Activity (PC-3 [19]): 10.21%
- Activity (DU-145 [20]): 1.54%
- Activity (DU-145 [21]): 8.94%
- Activity (DU-145 [22]): 1.05%
- Activity (PC-3 [23]): tde
- Activity (PC-3 [24]): Active
- inhibition (DU-145 [25]): inactive
- Activity (PC-3 [26]): tde
- Activity (PC-3 [27]): inactive
